The nature of data set [1]: Average max percent decrease in RVR (renal vascular resistance) was determined. An outline of the steps:
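Secondary protocol in anesthetized dogs. Drug given as iv infusion at progressively increasing rates, each dose level for 5 min. The maximum effect is taken as the largest percent decrease in renal vascular resistance (RVR) reached with the compound. RVR is calculated as mean arterial blood pressure / mean renal blood flow.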

For data set [2], the system named is Canis familiaris. The data set can be described thus: Compound was evaluated for renal vasodilator activity and represented as ED15 (intravenous administration). The class given is functional. The following applies: Canis lupus familiaris. An outline of the steps: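 Secondary protocol in anesthetized dogs with iv infusion at progressively increasing rates, each level infused 5 min. Potency is the cumulative dose (µg/kg) that lowered renal vascular resistance (MABP / mean RBF) by 15%. Minimum change needed for significance (p = 0.95) is 16% for RVR.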

In data set [3] the test system is Canis familiaris. The data set can be described thus: In vivo percent change in renal blood flow at 30 ug/Kg/min. The class given is functional, Canis lupus familiaris, Kidney. An outline of the steps: (§1)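 Primary screen in anesthetized dogs (7-17 kg). Drug infused separately at 3, 30 and 300 µg/(kg min), each infusion lasting 5 min, at about 15-min intervals. Read-outs are renal blood flow, mean arterial blood pressure, heart rate, and RVR (MABP / mean RBF), as percent change. Significance thresholds are defined per number of dogs; n = 1-3 dogs.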

In data set [4] the test system is Canis familiaris. The data set can be described thus: Renal vasodilator activity in anesthetized dogs and percent change in renal vascular resistance (RVR) was determined at 30 ug/Kg/min. The class given is functional, Canis lupus familiaris. An outline of the steps: as §1
Data set [5] has as its system Canis familiaris. The data set can be described thus: In vivo percent change in canine heart rate at 3 ug/Kg/min. The data set is classed as functional, Canis lupus familiaris. The procedure, abridged: as §1
In data set [6] the test system is Canis familiaris. The data set can be described thus: In vivo percent change in canine heart rate at 300 ug/Kg/min. The class given is functional, Canis lupus familiaris. The procedure, abridged: as §1
The test system of data set [7] is Canis familiaris. The data set can be described thus: In vivo percent change in canine mean arterial blood pressure (MABP) at 3 ug/Kg/min. The data set is classed as functional, Canis lupus familiaris. The procedure, abridged: as §1
Data set [8] relates to Canis familiaris. The data set can be described thus: In vivo percent change in canine mean arterial blood pressure (MABP) at 30 ug/Kg/min. The class given is functional, Canis lupus familiaris. The procedure, abridged: as §1
The test system of data set [9] is Canis familiaris. The data set can be described thus: In vivo percent change in canine mean arterial blood pressure (MABP) at 300 ug/Kg/min. The class given is functional, Canis lupus familiaris. An outline of the steps:
as §1

In data set [10] the test system is Canis familiaris. The data set can be described thus: In vivo percent change in canine renal blood flow (RBF) at 3 ug/Kg/min. The class given is functional, Canis lupus familiaris, Kidney. The procedure, abridged:
as §1

In data set [11] the test system is Canis familiaris. The data set can be described thus: In vivo percent change in canine renal blood flow (RBF) at 300 ug/Kg/min. The class given is functional, Canis lupus familiaris, Kidney. An outline of the steps:
as §1

In data set [12] the test system is Canis familiaris. The data set can be described thus: In vivo percent change in canine renal vascular resistance (RVR) at 3 ug/Kg/min. The data set is classed as functional, Canis lupus familiaris. The procedure, abridged: as §1
The subject of data set [13] is Canis familiaris. The data set can be described thus: In vivo percent change in canine renal vascular resistance (RVR) at 300 ug/Kg/min. The class given is functional, Canis lupus familiaris. An outline of the steps:
as §1

Data set [14] concerns Canis familiaris. The data set can be described thus: Renal vasodilator activity in anesthetized dogs was determined as percent change in heart rate (HR) at 30 ug/Kg/min. The class given is functional, Canis lupus familiaris. The procedure, abridged:
as §1

Data set [15] can be described thus: Ratio of ED20 of MABP (mean arterial blood pressure) to the ED15 of RVR (renal vascular resistance). The class given is functional. An outline of the steps: (§2)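 Anesthetized dogs in the secondary cumulative-infusion protocol, each dose level 5 min. Selectivity ratio is the dose giving a 20% change in mean arterial blood pressure divided by the cumulative dose lowering renal vascular resistance 15% (RVR ED15).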

Data set [16] in a line: Ratio of ED30 of iliac vascular resistant (IVR) to the ED15 of RVR (renal vascular resistance). The data set is classed as functional. The procedure, abridged:
(§3)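 Anesthetized dogs in the secondary cumulative-infusion protocol, each dose level 5 min. Selectivity ratio is the dose giving a 30% change in iliac vascular resistance divided by the RVR ED15, the cumulative dose decreasing renal vascular resistance by 15%.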

Data set [17] in a line: Ratio of ED20 of MABP (mean arterial blood pressure) to the ED15 of RVR ( renal vascular resistance). The class given is functional. An outline of the steps:
as §2

Data set [18] can be described thus: Ratio of ED30 of iliac vascular resistant (IVR) to the ED15 of RVR(renal vascular resistance). The data set is classed as functional. The procedure, abridged: as §3
Data set [19] has as its system Canis familiaris. The data set can be described thus: Renal vasodilator activity in anesthetized dogs and percent change in renal vascular resistance (RVR) was determined at 300 ug/Kg/min. The data set is classed as functional, Canis lupus familiaris. The procedure, abridged: as §1
The test system of data set [20] is Canis familiaris. The data set can be described thus: In vivo percent change in canine heart rate at 30 ug/Kg/min. The class given is functional, Canis lupus familiaris. The procedure, abridged: as §1

“And” between values parts separate entries of the source, which are not always exact repeats. Identical values can stand only once. Square brackets hold non-standard residues; d marks the D form. Peptide text beside a SMILES is read from it. * marks the point of attachment. ξ: configuration not given here. Butanoyl(4-(4-HOPh)) = O=C(CCCc1ccc(O)cc1)*; ξαMeF = CC(N)(Cc1ccccc1)C(=O)O

Compound `CC(Cc1ccccc1)(NC(=O)[C@@H]1CCCN1C(=O)CCCc1ccc(O)cc1)C(=O)NCC(=O)N1CCC[C@H]1C(=O)O` (stereo partly specified) ({Butanoyl(4-(4-HOPh))}-P[ξαMeF]GP-OH) displayed a Decrease in data set [1] of 20%. Besides, the ED15 with Canis familiaris [2] amounted to 4.9 µg/kg. Also, the Change in the data set with Canis familiaris [3] is 16%; with Canis familiaris [4], -21%; with Canis familiaris [5], 6%; in the data set on Canis familiaris [6], 6%; in the data set on Canis familiaris [7], -5%; in the data set with Canis familiaris [8], -9%. In addition, the Change was -6% with Canis familiaris [9]; 17% with Canis familiaris [10]; 14% with Canis familiaris [11]; -18% in the data set on Canis familiaris [12]; -17% with Canis familiaris [13]; 10% with Canis familiaris [14]. Further, the Ratio in data set [15] is more than 1226; in data set [16], more than 1230.
As for H-RPPGFSPFR-OH [BRADYKININ], the ED15 in the data set with Canis familiaris [2] was determined as 2.8 µg/kg. Besides, the Ratio in [17] is 7 and 8; in data set [18], 25.
For the compound `CC(Cc1ccccc1)(NC(=O)[C@@H]1CCCN1C(=O)CCCc1ccc(O)cc1)C(=O)NCCCN.Cl` (stereo partly specified), the Change in the data set on Canis familiaris [3] is 4.3%; in the data set with Canis familiaris [4], -4.7%; with Canis familiaris [19], -11.3%; in the data set with Canis familiaris [5], 0.7%; in the data set on Canis familiaris [20], 1.3%; in the data set on Canis familiaris [6] it was 8%. The Change in the data set on Canis familiaris [7] was -0.7%; in the data set on Canis familiaris [8] it was 3%; with Canis familiaris [9] it was -1.4%; with Canis familiaris [10] it was 3.3%; with Canis familiaris [11], 11.7%; in the data set on Canis familiaris [12] it was 4%.

These data come from ChEMBL document CHEMBL1122774, “Tri- and tetrapeptide analogues of kinins as potential renal vasodilators” (J Med Chem, 1984).
